As usually defined, the IC50 is the concentration needed to halve the response being measured.

SMILES strings stand for the structures. The source made the active and inactive calls. The rule behind the calls is not given here.

Data on three compounds can be found in ChEMBL document CHEMBL1165905, “Synthesis of methyl-substituted xanthotoxol to clarify prooxidant effect of methyl on radical-induced oxidation of DNA” (Eur J Med Chem, 2010).

A short description of assay [1]: Antioxidant activity assessed as protection against […]-induced oxidation of DNA […]. It counts as functional.
The nature of assay [2]: Antioxidant activity against beta-carotene and linoleic acid assessed as inhibition of bleaching of beta-carotene at 13.3 uM measured up to 540 mins by autooxidation assay. It counts as functional. In a few lines:
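β-Carotene–linoleic acid emulsion with compound at 13.3 μM. Bleaching of β-carotene by peroxyl radicals from linoleic acid autoxidation was followed as absorbance at 460 nm and plotted against time.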

Assay [3] is described as follows: Antioxidant activity assessed as galvinoxyl radical scavenging activity measured up to 210 mins. It counts as functional. In outline: (§1)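 Radical was dissolved in ethanol to about 1.00 absorbance: DPPH read at 517 nm, galvinoxyl at 428 nm. Compound in ethanol was added at 200 μM final and absorbance decay recorded. Percent scavenged = (1 − Abs_detect/Abs_ref) × 100, plotted against incubation time.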

For assay [4], the system named is Radical scavenging activity. Description: Antioxidant activity assessed as DPPH radical scavenging activity measured up to 300 mins. The class given is functional. In outline: as §1
A general note: Loss of DPPH colour is used to gauge radical scavenging.

A short description of assay [5]: Antioxidant activity assessed as protection against […]-induced oxidation of DNA at 80 uM up to 675 mins.
Assay [6] can be described thus: Antioxidant activity assessed as protection against Cu(2+)/[…]-induced DNA damage up to 180 mins by TBARS assay. The class given is functional. In outline: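 DNA (2.0 mg/mL), CuSO4 (5.0 mM) and GSH (3.0 mM) in phosphate buffer (6.1 mM Na2HPO4, 3.9 mM NaH2PO4). Compound added from DMSO at 0.2 mM final. Incubated at 37 °C, with three tubes removed every 30 min and stopped with EDTA (30.0 mM final). TBARS read in the n-butanol layer at 535 nm. Oxidative percentage = (A_x/A_0) × 100 at 150 min relative to control.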

As for `O=c1ccc2cc3ccoc3c(O)c2o1` [XANTHOTOXOL], the outcome in assay [1], in assay [2], in assay [5] and in assay [6] was Active. Also, the IC50 is 188 µM in assay [3] and 69.6 µM in assay [4].
Regarding `Cc1coc2c(O)c3oc(=O)cc(C)c3cc12`, the result in assay [1], in assay [2], in assay [5] and in assay [6] was Active. Moreover, the IC50 was 170 µM in assay [3] and 119 µM in assay [4].
As to `Cc1cc(=O)oc2c(O)c3occc3cc12`, the result in assay [1], in assay [2], in assay [5] and in assay [6] was Active. Moreover, the IC50 in assay [3] is 173 µM; in assay [4], 81.5 µM.
